In brackets after ≈: the same amount, converted by molar mass.
Tests used:
in vitro [1] = conditions: human, liver microsomes
in vitro [2] = conditions: mouse, liver microsomes
physchem [3] = conditions: buffer, pH 7.4
physchem [4] = conditions: phosphate buffer, pH 7.4
[5] = Thermodynamic solubility of the compound in pH 7.4 solution after 90 mins by UVLC-MS analysis; assay type: physicochemical; conditions: for Therm_solubility: buffer, pH 7.4, 1.5 h; for solubility thermodynamic at 1.5 h: pH 7.4 solution, pH 7.4, read-out: Therm_solubility
[6] = molecular target: T1, Voltage-gated inwardly rectifying potassium channel KCNH2 (Homo sapiens, UniProt Q12809)
Cytochrome P450 3A4 [7] = molecular target: T2, Cytochrome P450 3A4 (Homo sapiens, UniProt P08684); conditions: liver microsomes
[8] = buffer, 1.5 h, pH 7.4
[9] = buffer, pH 7.4, 1.5 h
Cytochrome P450 3A4 [10] = molecular target: T2, Cytochrome P450 3A4
[11] = molecular target: T1, Voltage-gated inwardly rectifying potassium channel KCNH2; remark: listed apart in the source
Mus musculus [12] = test: Unbound Cmax in Balb/c mouse at 10 mg/kg, po after 1 hr; assay type: ADME, organism-based; conditions: in vivo
[13] = Clearance in Balb/c mouse at 1 mg/kg, iv; assay type: ADME, organism-based; conditions: Balb/c, in vivo
Summary of the method: (§1)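 Intravenous PK in male Balb/C mice, n=3, at 1 mpk. Vehicle was 30% DMA or 15% NMP, depending on the compound.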

[14] = Volume of distribution at steady state in Balb/c mouse at 1 mg/kg, iv; assay type: ADME, organism-based; conditions: Balb/c, in vivo, read-out: Vdss
Summary of the method: as §1

Mus musculus [15] = test: Unbound AUC (infinity) in Balb/c mouse at 10 mg/kg, po after 1 hr; assay type: ADME, organism-based; conditions: in vivo
Mus musculus [16] = test: Unbound AUC in Balb/c mouse at 1 mg/kg, iv; assay type: ADME, organism-based; conditions: in vivo
Summary of the method: as §1

[17] = Oral bioavailability in Balb/c mouse at 10 mg/kg after 1 hr; assay type: ADME, organism-based; conditions: Balb/c, in vivo
Summary of the method: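 Male Balb/C mice, n=3. Oral dose of 10 mpk as a homogeneous suspension of crystalline solid in 0.1% Tween 80, 0.1% silicone antifoam, 1% methylcellulose (400 cps) in water. I.v. dose of 1 mpk in 30% DMA or 15% NMP, depending on the compound. Bioavailability was extrapolated from the i.v./p.o. experiments.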

[18] = Apparent clearance in Balb/c mouse at 10 mg/kg, po after 1 hr; assay type: ADME, organism-based; conditions: in vivo
[19] = Fraction unbound in mouse blood; assay type: ADME, tissue-based
[20] = Half life in Balb/c mouse at 1 mg/kg, iv; assay type: ADME, organism-based; conditions: Balb/c, in vivo
Summary of the method: as §1

T1 sequence (Q12809 whole entry): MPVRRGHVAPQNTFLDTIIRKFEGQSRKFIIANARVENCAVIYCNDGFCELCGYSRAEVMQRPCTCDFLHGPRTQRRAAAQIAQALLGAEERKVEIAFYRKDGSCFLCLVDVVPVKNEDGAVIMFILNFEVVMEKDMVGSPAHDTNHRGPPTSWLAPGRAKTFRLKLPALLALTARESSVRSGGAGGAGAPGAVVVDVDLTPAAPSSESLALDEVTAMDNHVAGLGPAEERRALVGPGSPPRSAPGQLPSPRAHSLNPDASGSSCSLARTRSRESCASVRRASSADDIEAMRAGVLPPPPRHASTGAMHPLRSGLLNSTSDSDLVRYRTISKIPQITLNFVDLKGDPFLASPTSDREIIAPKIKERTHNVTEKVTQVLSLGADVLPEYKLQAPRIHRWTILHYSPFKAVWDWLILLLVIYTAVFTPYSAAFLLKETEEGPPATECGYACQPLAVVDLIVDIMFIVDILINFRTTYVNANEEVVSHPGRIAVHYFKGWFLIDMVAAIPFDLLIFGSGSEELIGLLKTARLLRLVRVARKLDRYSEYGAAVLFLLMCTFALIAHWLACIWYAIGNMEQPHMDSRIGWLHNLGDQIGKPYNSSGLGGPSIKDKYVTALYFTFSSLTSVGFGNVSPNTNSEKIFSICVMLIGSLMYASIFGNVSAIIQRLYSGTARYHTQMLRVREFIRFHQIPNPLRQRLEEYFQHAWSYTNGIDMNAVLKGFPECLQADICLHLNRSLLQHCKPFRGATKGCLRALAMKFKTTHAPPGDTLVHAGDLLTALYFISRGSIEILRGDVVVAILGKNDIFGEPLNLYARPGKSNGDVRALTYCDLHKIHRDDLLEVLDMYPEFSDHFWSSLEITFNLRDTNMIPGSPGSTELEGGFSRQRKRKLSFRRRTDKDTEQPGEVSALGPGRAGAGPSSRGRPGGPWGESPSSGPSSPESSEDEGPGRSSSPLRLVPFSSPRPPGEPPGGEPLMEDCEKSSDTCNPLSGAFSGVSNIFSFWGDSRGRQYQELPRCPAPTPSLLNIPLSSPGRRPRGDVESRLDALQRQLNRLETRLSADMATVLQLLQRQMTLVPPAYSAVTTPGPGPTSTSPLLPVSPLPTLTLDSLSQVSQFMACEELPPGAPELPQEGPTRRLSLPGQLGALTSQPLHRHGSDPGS
T2 sequence (P08684 whole entry): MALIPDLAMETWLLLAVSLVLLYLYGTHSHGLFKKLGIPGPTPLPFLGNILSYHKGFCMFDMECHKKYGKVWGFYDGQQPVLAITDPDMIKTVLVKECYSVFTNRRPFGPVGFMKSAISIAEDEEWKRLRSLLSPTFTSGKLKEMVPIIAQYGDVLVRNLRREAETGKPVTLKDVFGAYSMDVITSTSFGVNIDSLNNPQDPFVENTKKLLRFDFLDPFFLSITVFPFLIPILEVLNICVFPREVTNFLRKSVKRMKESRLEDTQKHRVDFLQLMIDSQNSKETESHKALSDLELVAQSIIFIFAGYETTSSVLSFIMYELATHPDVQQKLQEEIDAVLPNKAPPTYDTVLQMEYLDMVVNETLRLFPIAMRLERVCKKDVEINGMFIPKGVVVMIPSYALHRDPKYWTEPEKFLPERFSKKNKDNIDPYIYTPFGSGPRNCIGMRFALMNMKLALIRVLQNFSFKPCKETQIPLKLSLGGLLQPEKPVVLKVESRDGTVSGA

COc1ccc(NC(=O)N2CCN(c3nc(N)nc4sc(-c5cccnc5)nc34)CC2)cc1
microsomal CLint at 0.75 h, 3 µM (in vitro [1]): 35 µL/min/mg | microsomal CLint at 0.75 h, 3 µM (in vitro [2]): 87 µL/min/mg

Cc1ccc(NC(=O)N2CCN(c3nc(N)nc4scnc34)CC2)cc1
solubility kinetic at 1.5 h (physchem [3]): 21 µM (≈ 7.76 µg/mL) | logD at 1.5 h (physchem [4]): 2.55

COc1ccc(NC(=O)N2CCN(c3nc(N)nc4scnc34)CC2C)cc1 (centres undefined)
solubility kinetic at 1.5 h (physchem [3]): > 350 µM | Therm_solubility [5]: Nd(Insoluble) | IC50 [6]: Nd(Insoluble) | IC50 (Cytochrome P450 3A4 [7]): Nd(Insoluble)

Nc1nc(N2CCN(C(=O)Nc3ccccc3)CC2)c2ncsc2n1
solubility kinetic at 1.5 h (physchem [3]): 178 µM (≈ 63.3 µg/mL) | logD at 1.5 h (physchem [4]): 2.21

Cc1cccc(NC(=O)N2CCN(c3nc(N)nc4scnc34)CC2)c1
solubility kinetic at 1.5 h (physchem [3]): 34 µM (≈ 12.6 µg/mL) | logD at 1.5 h (physchem [4]): 2.81

Nc1nc(N2CCN(C(=O)COc3ccc(Cl)cc3)CC2)c2nc(-c3cccnc3)sc2n1
microsomal CLint at 0.75 h, 3 µM (in vitro [1]): 34 µL/min/mg | IC50 [6]: Nd(Insoluble) | Kinetic_solubility [8]: Nd(Insoluble) | IC50 (Cytochrome P450 3A4 [7]): Nd(Insoluble) | microsomal CLint at 0.75 h, 3 µM (in vitro [2]): 133 µL/min/mg | logD [9]: Nd(Insoluble)

COc1ccc(NC(=O)N2CCN(c3nc(N)nc4scnc34)CC2)c(C)c1
solubility kinetic at 1.5 h (physchem [3]): 33 µM (≈ 13.2 µg/mL) | logD at 1.5 h (physchem [4]): 2.03

Cc1ccccc1NC(=O)N1CCN(c2nc(N)nc3scnc23)CC1
solubility kinetic at 1.5 h (physchem [3]): 33 µM (≈ 12.2 µg/mL) | logD at 1.5 h (physchem [4]): 2.12

Nc1nc(N2CCN(C(=O)c3nc4ccccc4[nH]3)CC2)c2ncsc2n1
solubility kinetic at 1.5 h (physchem [3]): 38 µM (≈ 14.5 µg/mL) | logD at 1.5 h (physchem [4]): 2.54

COc1ccc(NC(=O)N2CCN(c3nc(N)nc4scnc34)[C@@H](C)C2)c(C)n1
IC50 (Cytochrome P450 3A4 [10]): > 20 µM | IC50 [11]: > 30 µM | solubility kinetic at 1.5 h (physchem [3]): > 350 µM | solubility thermodynamic at 1.5 h [5]: 362 µM (≈ 150 µg/mL)

COc1ccc(NC(=O)N2CCN(c3nc(N)nc4scnc34)CC2)c(C)n1
solubility kinetic at 1.5 h (physchem [3]): 207 µM (≈ 82.9 µg/mL) | logD at 1.5 h (physchem [4]): 1.65

COc1ccc(NC(=O)N2CCN(c3nc(N)nc4sc(-c5ccccc5)nc34)CC2)cc1
microsomal CLint at 0.75 h, 3 µM (in vitro [1]): 13 µL/min/mg | IC50 (Cytochrome P450 3A4 [10]): > 20 µM | IC50 [11]: 1.7 µM | solubility kinetic at 1.5 h (physchem [3]): 6 µM (≈ 2.77 µg/mL) | microsomal CLint at 0.75 h, 3 µM (in vitro [2]): 20 µL/min/mg | logD [9]: Nd(Insoluble)

COc1ccc(CC(=O)N2CCN(c3nc(N)nc4scnc34)CC2)cc1OC
solubility kinetic at 1.5 h (physchem [3]): > 350 µM | logD at 1.5 h (physchem [4]): 1.5

COc1ccc(NC(=O)N2CC3CCC(C2)N3c2nc(N)nc3scnc23)cc1
solubility kinetic at 1.5 h (physchem [3]): > 350 µM | Therm_solubility [5]: Nd(Insoluble) | IC50 [6]: Nd(Insoluble) | IC50 (Cytochrome P450 3A4 [7]): Nd(Insoluble)

Nc1nc(N2CCN(C(=O)Nc3cccnc3)CC2)c2ncsc2n1
solubility kinetic at 1.5 h (physchem [3]): > 350 µM | logD at 1.5 h (physchem [4]): 1.46

COc1ccc(NC(=O)N2CCN(c3nc(N)nc4scnc34)[C@@H](C)C2)cc1
fCmax (Mus musculus [12]): 194 nM | clearance [13]: 29 mL/min/kg | microsomal CLint at 0.75 h, 3 µM (in vitro [1]): 14 µL/min/mg | Vd [14]: 1 L/kg | fAUC (Mus musculus [15]): 0.205 µM·h | IC50 (Cytochrome P450 3A4 [10]): > 20 µM | IC50 [11]: 17 µM | solubility kinetic at 1.5 h (physchem [3]): > 350 µM | fAUC (Mus musculus [16]): 0.03 µM·h | bioavailability [17]: 68% | logD at 1.5 h (physchem [4]): 2.32 | solubility thermodynamic at 1.5 h [5]: 30 µM (≈ 12 µg/mL) | CL/F [18]: 42 mL/min/kg | microsomal CLint at 0.75 h, 3 µM (in vitro [2]): 35 µL/min/mg | fraction unbound [19]: 0.02 | half-life [20]: 54 min

COc1ccc(NC(=O)N2C3CCC2CN(c2nc(N)nc4scnc24)C3)cc1
solubility kinetic at 1.5 h (physchem [3]): > 350 µM | Therm_solubility [5]: Nd(Insoluble) | IC50 [6]: Nd(Insoluble) | IC50 (Cytochrome P450 3A4 [7]): Nd(Insoluble)
